High-throughput results: PubChem, several laboratories
Dynein transport = dynein cargo transport inhibition. 3617.4 mouse cells, GR-EGFP nuclear translocation imaging; test concentration mostly 20 µM; stimulated with dexamethasone, 1 µM; active compounds read low. z-score, hits read low. hit rate 0.47% among 220,000. AID 1381;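 active means plate z-score of nuclear minus cytoplasmic receptor signal below a set negative limit, without overly bright fluorescence or cell loss, cut at about -3.5 in these data, passing the limit was not always enough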;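 further: z-score of nuclear minus cytoplasmic ring GR-EGFP intensity difference per well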
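Medium: Induction medium lacking tetracycline, stripped serum | Probe or stimulus: 1.0 µM final dexamethasone stimulus | Schedule: 48 h induction, then 1 h compound, then 30 min agonist, 37 °C | Signal: Automated 10x imaging of fixed Hoechst-stained cells | Evaluation: Per-cell GR-EGFP intensity, nucleus versus surrounding cytoplasmic ring, well-averaged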
Beta2AR agonist = activates human beta-2 adrenergic receptor causing internalization | P07550 | Am2.2-beta2AR cells, FAP receptor internalization, flow cytometry | response, % (no concentration beside the values) | hit rate 0.43% among 340,000;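 active means response above a set limit, near 3 SD of response in nonfluorescent compounds, cut at about 42% in these data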
Mdm2 MdmX PPI = disrupts the human Mdm2-MdmX interaction. O15151+Q00987. SaOS-2 split-luciferase Mdm2/MdmX complementation, luminescence. inhibition, % at 8 µM. hit rate 3% among 330,000. AID 485346;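 active means inhibition of at least 50% at 8 µM in the primary screen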
XBP1 UPR activ = activators of adaptive arm of unfolded protein response (XBP1) | CHO-XBP1 luciferase reporter, IRE1-XBP1 UPR activation, luminescence; percent of tunicamycin response, DMSO as zero | activation, % at 20 µM | hit rate 0.33% among 330,000;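 active means versus positive control, 20 µM dose yields 30% or more activation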;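 further: 100% = tunicamycin at 10 µg/mL and 0% = DMSO only wells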
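Assay system: IRE1-XBP1 luciferase reporter CHO line. Input: 1000 cells/well. Buffer or medium: F12 with 10% serum. Doses: 20 µM, 1% DMSO. Times: overnight seeding at 37 °C, 6 h compound treatment at 37 °C. Technique: Steady-Glo luciferase glow luminescence, 10 min after reagent addition.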
Mdm2 ligase inh = inhibitors of human Mdm2 E3 ubiquitin ligase. Q00987. cell-based MDM2 ubiquitination luciferase reporter, 2 h; 0 = plate control, 100 = twice control, blank-subtracted. signal enhancement, % at 5 µM. hit rate 0.11% among 210,000. AID 1230;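 active means signal enhancement of 30% or more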;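 further: luminescence tracks abundance of the self-degrading MDM2-luciferase fusion protein; higher signal means inhibition of MDM2 E3 ligase activity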
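Assay system: stable mammalian line carrying autodegrading MDM2–luciferase fusion reporter; Input: 2000 cells in each well; Compound dosing: single-point 5 µM; Schedule: 2 h compound exposure at 37 °C; Signal: SteadyLite luciferase luminescence after 15 min room-temperature reagent incubation; Evaluation: % luminescence enhancement versus blank-corrected plate control mean; Benchmarks: plate controls and plate blanks.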
CHOP UPR activ = activators of apoptotic arm of unfolded protein response (CHOP) | CHO-CHOP luciferase reporter, UPR activation, luminescence; percent of tunicamycin response over DMSO baseline | hit rate 0.34% among 330,000 | activation, % at 10 µM | AID 449763;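 active means at 10 µM dose, activation of 40% or more, normalized to positive control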;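 further: 100% = tunicamycin at 10 µg/mL and 0% = DMSO alone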
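System: CHO-CHOP luciferase reporter cell line | Buffer or medium: F12 medium containing 10% fetal bovine serum | Doses: One dose, 10 µM in 0.5% DMSO | Times: 6 h compound exposure at 37 °C after overnight seeding | Signal: Luciferase luminescence | Read-out: % activation vs tunicamycin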
Mdm2 MdmX conf = confirmation of human Mdm2/MdmX interaction inhibitors; shares compounds with Mdm2 MdmX PPI; Mdm2-MdmX binding, luminescent assay; inhibition, % at 8 µM; hit rate 55% among 10,000; AID 489028; in the data active means inhibition above about 40%
Full FLuc ctr = counter-screen for Mdm2/MdmX inhibitors: full-length luciferase; SaOS-2 full-length luciferase counterscreen, luminescence; inhibition, % at 8 µM; hit rate 77% among 6,200; shares compounds with Mdm2 MdmX PPI;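 active means mean inhibition at 8 µM reaching about 37%, which flags the compound as non-specific, limit read from the data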;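 further: p53-null SaOS-2 cells with luciferase driven by a doxycycline-inducible promoter; compound on cells about two nights before reading with doxycycline added after day one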
Active calls of the source: *; . = no result given. Rows were chosen to be rich in hits. Some 3.7% of all compounds tested hit in one or more screens of this group.

SMILES	Dynein transport	Beta2AR agonist	Mdm2 MdmX PPI	XBP1 UPR activ	Mdm2 ligase inh	CHOP UPR activ	Mdm2 MdmX conf	Full FLuc ctr
CO/N=C(\CCC(=O)O)c1cccs1	-0.65	-10	19	1	3	9	.	.
CC(=O)n1cc([C@H]2C=C(C(N)=O)O[C@@H](OCc3ccc(CO)cc3)C2)c2ccccc21	.	-4	20	-1	.	1	.	.
CCCC[C@H](CN[C@@H](CNC)[C@H](C)CC)NCCC12CCC(CC1)C2	.	11	98*	2	.	4	98*	50*
CCCCc1nc(SCC(=O)N2CCCC2)c2c(=O)n(C)c(=O)n(C)c2n1	.	-12	-1	-6	.	1	.	.
CC1(C)Cc2c(C#N)c(NCC3CCCO3)nc(-c3ccco3)c2CO1 (centres undefined)	-1.5	2	21	-4	-10	-2	.	.
COCCn1c(C)cc(C(=O)CSc2nc3ccccc3s2)c1C	0.082	11	66*	-4	-62	-3	70*	146*
N/C(=N\N=C/c1ccc(F)cc1)N/N=C\c1ccc(F)cc1	.	16	60*	18	.	0	4	.
CCCCn1c(-c2ccc(F)c(F)c2)nc2cc3[nH]c(=O)c(C(C)C)nc3cc21	.	3	34	10	.	4	.	.
CC(C)C(=O)Nc1ccc(NC(=O)c2ccc(COc3ccccc3)cc2)cc1	.	-8	72*	3	.	1	23	90*
Cn1c2c(c(=O)n(C)c1=O)C(c1ccc(Br)cc1)C(C#N)=C(N)N2 (centres undefined)	.	-1	17	0	.	0	.	.
O=C(O)COc1ccccc1C(Nc1ccccn1)c1cc(Cl)c2cccnc2c1O (centres undefined)	0.54	0	6	-4	-6	1	.	.
CCCOc1ccc2ccccc2c1/C=N/n1c(C)nnc1-n1nc(C)cc1C	-0.9	2	52*	-4	-19	-1	54*	54*
O=C(CN1CCCc2ccccc21)N/N=C/c1c(O)ccc2ccccc12	-0.37	13	81*	-3	-23	1	91*	30
O=CNc1ccc2c(c1)Cc1cccc(NC=O)c1-2	.	0	.	.	.	.	.	.
CC1=Nc2ccccc2/C1=C/c1sc(=N)n(-c2nccs2)c1O	3.6	-238	99*	11	-16	18	67*	22
Cc1ccc(-c2cc(C(=O)Nc3cc(C)on3)c3ccccc3n2)cc1	-0.21	-8	-11	-3	-3	-1	.	.
c1ccc(Oc2ncnc3ccccc23)cc1	.	-1	.	.	.	.	.	.
O=C1NC(=S)N/C1=C/c1ccc2c(c1)OCO2	.	0	80*	-3	.	-2	50*	91*
Cc1nc2ccccc2n1CCc1nc2c3ccccc3nc(=S)n2[nH]1	-0.23	-13	14	1	-23	-1	.	.
COc1cccc2sc(Nc3nc(-c4ccncc4)cs3)nc12	-1.1	26	61*	28	0	3	46*	51*
CCOc1cc(/C=N\NC(=O)Cc2ccccc2)ccc1OCC(=O)Nc1ccc(C)c(C)c1	-0.19	10	94*	26	-4	32	75*	76*
CN(C)C(=O)C1Cc2ccccc2CN1S(=O)(=O)c1ccc(F)cc1 (centres undefined)	.	0	10	-2	.	-1	.	.
COc1ccc(O)c(/C=N/Nc2nc3ccccc3[nH]2)c1	1.1	-1	-2	-2	-11	5	.	.
Cc1ccc(C)c2[nH]c(=O)c(CN(CCN3CCCC3)C(=O)Nc3cccc(Cl)c3)cc12	-2.3	20	55*	-3	-3	-1	36	38*
